# In ChEMBL document CHEMBL5338772, “Stereochemical Control of Splice Modulation in FD-895 Analogues” (J Med Chem, 2023):
# Active and inactive are the calls of the source. The rule behind the calls is not given here.
# What was measured:
# [1] = Cytotoxicity against human HCT-116 cells assessed as cell growth inhibition incubated for 72 hrs by MTS assay; format: toxicity, cell-based
# Summary of the method: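 HCT-116 cells (ATCC; split every other day, no more than five generations, mycoplasma-tested) plated at 5 × 10³ cells/well in supplemented McCoy's 5a and grown 24 h at 37 °C, 5% CO₂. Compound added from DMSO (0.5% DMSO final) for 72 h. Cells washed with PBS, MTS reagent added for 2 h at 37 °C, A490 read against A690. GI₅₀ fitted from dose curves of 3 biological replicates.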
# [2] = test system: HCT-116; assay: Downregulation of SF2 mRNA expression in human HCT-116 cells at 100 to 500 nM incubated for 24 hrs by qRT-PCR analysis; format: functional, cell-based; settings: dose 100-500 nM
# Summary of the method: (§1)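 HCT-116 cells in supplemented McCoy's 5a with 0.5% DMSO, treated 24 h at 100, 250 or 500 nM; untreated cells as control. Total RNA isolated, 1 µg DNase I-treated, reverse transcribed. qPCR on 5 ng cDNA with 2.5 µM each primer, 40 cycles of 95 °C 30 s, 55 °C 60 s, 72 °C 60 s. Splice-event primers for intron retention or exon skipping; SF2 primers measure total expression. 2^-CT method relative to GAPDH, untreated set at 1.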
# [3] = test system: HCT-116; assay: Downregulation of PLK-1 mRNA expression in human HCT-116 cells at 100 to 500 nM incubated for 24 hrs by qRT-PCR analysis; format: functional, cell-based; settings: dose 100-500 nM; summary of the method: as §1
# [4] = test system: HCT-116; assay: Cytotoxicity against human HCT-116 cells assessed as reduction in cell viability at 42 nM incubated for 4 hrs by MTS assay; format: toxicity, cell-based; settings: hct-116, 4 h, 0.042 µM
# [5] = test system: HCT-116; assay: Cytotoxicity against human HCT-116 cells assessed as reduction in cell viability at 500 nM incubated for 24 hrs by MTS assay; format: toxicity, cell-based; settings: hct-116, 24 h, 0.5 µM
# Summary of the method: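 HCT-116 cells plated at 5 × 10³ cells/well in supplemented McCoy's 5a and grown 24 h at 37 °C, 5% CO₂. Compound given at 500 nM, the top dose of the 24 h splicing series, in 0.5% DMSO for 24 h. Cells washed with PBS, MTS reagent added for 2 h at 37 °C, A490 read against A690.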
# [6] = test system: SF3A3 pre-mRNA; assay: Modulation of splicing in SF3A3 pre-mRNA in human HCT-116 cells assessed as intron 5 retention level at 42 nM incubated for 4 hrs by qRT-PCR analysis; format: functional, cell-based; settings: filed as modulator
# [7] = test system: SF3B1 pre-mRNA; assay: Modulation of splicing in SF3B1 pre-mRNA in human HCT-116 cells assessed as intron 13 retention level at 42 nM incubated for 4 hrs by qRT-PCR analysis; format: functional, cell-based; settings: filed as modulator
# Summary of the method: (§2)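 HCT-116 cells in supplemented McCoy's 5a, compound added from DMSO stock to a final 0.5% DMSO, 4 h at a single standardized concentration per analogue. Total RNA isolated and DNase-treated (1 µg). qPCR used 2.5 µM each primer on 5 ng cDNA, 40 cycles. Intron retention was computed by the 2^-CT method relative to GAPDH and expressed versus untreated cells set to 1.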
# [8] = test system: DNAJB1 pre-mRNA; assay: Modulation of splicing in DNAJB1 pre-mRNA in human HCT-116 cells assessed as intron 2 retention level at 42 nM incubated for 4 hrs by qRT-PCR analysis; format: functional, cell-based; settings: filed as modulator
# [9] = test system: SF3A1 pre-mRNA; assay: Modulation of splicing in SF3A1 pre-mRNA in human HCT-116 cells assessed as intron 6 retention level at 42 nM incubated for 4 hrs by qRT-PCR analysis; format: functional, cell-based; settings: filed as modulator
# [10] = test system: SF3B2 pre-mRNA; assay: Modulation of splicing in SF3B2 pre-mRNA in human HCT-116 cells assessed as intron 10 retention level at 42 nM incubated for 4 hrs by qRT-PCR analysis; format: functional, cell-based; settings: filed as modulator; summary of the method: as §2
# [11] = test system: AURKA pre-mRNA; assay: Modulation of splicing in AURKA pre-mRNA in human HCT-116 cells assessed as effect on exon 4 skipping at 42 nM incubated for 4 hrs by qRT-PCR analysis; format: functional, cell-based; settings: filed as modulator
# [12] = test system: DNAJB1 pre-mRNA; assay: Modulation of splicing in DNAJB1 pre-mRNA in human HCT-116 cells assessed as reduction in intron 2 retention level at 100 to 500 nM incubated for 24 hrs by qRT-PCR analysis; format: functional, cell-based; settings: filed as modulator, dose 100-500 nM; summary of the method: as §1
# [13] = test system: SF3B2 pre-mRNA; assay: Modulation of splicing in SF3B2 pre-mRNA in human HCT-116 cells assessed as increase in intron 10 retention level incubated for 24 hrs by qRT-PCR analysis; format: functional, cell-based; settings: filed as modulator, dose 100-500 nM
# Summary of the method: (§3)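 HCT-116 cells in supplemented McCoy's 5a with 0.5% final DMSO were treated for 24 h at 100, 250 or 500 nM. Total RNA isolated and DNase-treated (1 µg). qPCR used 2.5 µM each primer on 5 ng cDNA, 40 cycles. Intron retention was computed by the 2^-CT method relative to GAPDH and expressed versus untreated cells set to 1.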
# [14] = test system: SF3B1 pre-mRNA; assay: Modulation of splicing in SF3B1 pre-mRNA in human HCT-116 cells assessed as increase in intron 13 retention level incubated for 24 hrs by qRT-PCR analysis; format: functional, cell-based; settings: filed as modulator, dose 100-500 nM; summary of the method: as §3
# [15] = test system: HCT-116; assay: Cytotoxicity against human HCT-116 cells assessed as reduction in cell viability at 44 nM incubated for 4 hrs by MTS assay; format: toxicity, cell-based; settings: hct-116, 4 h, 0.044 µM
# [16] = test system: SF3A3 pre-mRNA; assay: Modulation of splicing in SF3A3 pre-mRNA in human HCT-116 cells assessed as intron 5 retention level at 44 nM incubated for 4 hrs by qRT-PCR analysis; format: functional, cell-based; settings: filed as modulator
# [17] = test system: SF3B1 pre-mRNA; assay: Modulation of splicing in SF3B1 pre-mRNA in human HCT-116 cells assessed as intron 13 retention level at 44 nM incubated for 4 hrs by qRT-PCR analysis; format: functional, cell-based; settings: filed as modulator; summary of the method: as §2
# [18] = test system: DNAJB1 pre-mRNA; assay: Modulation of splicing in DNAJB1 pre-mRNA in human HCT-116 cells assessed as intron 2 retention level at 44 nM incubated for 4 hrs by qRT-PCR analysis; format: functional, cell-based; settings: filed as modulator
# [19] = test system: SF3A1 pre-mRNA; assay: Modulation of splicing in SF3A1 pre-mRNA in human HCT-116 cells assessed as intron 6 retention level at 44 nM incubated for 4 hrs by qRT-PCR analysis; format: functional, cell-based; settings: filed as modulator
# [20] = test system: SF3B2 pre-mRNA; assay: Modulation of splicing in SF3B2 pre-mRNA in human HCT-116 cells assessed as intron 10 retention level at 44 nM incubated for 4 hrs by qRT-PCR analysis; format: functional, cell-based; settings: filed as modulator; summary of the method: as §2
# [21] = test system: AURKA pre-mRNA; assay: Modulation of splicing in AURKA pre-mRNA in human HCT-116 cells assessed as effect on exon 4 skipping at 44 nM incubated for 4 hrs by qRT-PCR analysis; format: functional, cell-based; settings: filed as modulator
smiles,measurement,setting,value
CC[C@H](OC)[C@@H](C)[C@H]1O[C@@H]1[C@@H](O)[C@H](C)/C=C/C=C(\C)[C@H]1OC(=O)C[C@H](O)CC[C@@](C)(O)[C@H](OC(C)=O)/C=C/[C@@H]1C,GI50 at 72 h,[1],860 nM
CC[C@H](OC)[C@@H](C)[C@H]1O[C@@H]1[C@@H](O)[C@H](C)/C=C/C=C(\C)[C@H]1OC(=O)C[C@H](O)CC[C@@](C)(O)[C@@H](OC(C)=O)/C=C/[C@@H]1C,Activity,[2],inactive
same,Activity,[3],inactive
same,GI50 at 72 h,[1],2.2 nM
same,Activity,[4],Non-Toxic
same,Activity,[5],Non-Toxic
same,Activity,[6],< 3
same,Activity,[7],< 3
same,Activity,[8],> 3
same,Activity,[9],> 3
same,Activity,[10],> 3
same,Activity,[11],Active
same,Activity,[12],Active
same,Activity,[13],Dose-Dependent Effect
same,Activity,[14],Dose-Dependent Effect
CC[C@H](OC)[C@@H](C)[C@H]1O[C@@H]1[C@H](OC)[C@H](C)/C=C/C=C(\C)[C@H]1OC(=O)C[C@H](O)CC[C@@](C)(O)[C@@H](OC(C)=O)/C=C/[C@@H]1C,GI50 at 72 h,[1],2.6 nM
same,Activity,[15],Non-Toxic
same,Activity,[5],Non-Toxic
same,Activity,[16],< 3
same,Activity,[17],< 3
same,Activity,[18],> 3
same,Activity,[19],> 3
same,Activity,[20],> 3
same,Activity,[21],Active
